Measurements: ChEMBL document CHEMBL4382197, “Discovery of QCA570 as an Exceptionally Potent and Efficacious Proteolysis Targeting Chimera (PROTAC) Degrader of the Bromodomain and Extra-Terminal (BET) Proteins Capable of Inducing Complete and Durable Tumor Regression” (J Med Chem, 2018)
The source made the active and inactive calls. The rule behind the calls is not given here.

Assays:
[1] = target: T1, Protein cereblon/Eukaryotic peptide chain release factor GTP-binding subunit ERF3A/Cullin-4A (Homo sapiens) (UniProt Q96SW2+Q13619+P15170); test: Induction of Cereblon/Cullin 4A-mediated-GSPT1 degradation in human RS4:11 cells at 0.01 to 10 nM after 3 hrs by Western blot analysis; assay type: cell-based
[2] = Drug uptake in liver of SCID mouse xenografted with human RS4:11 cells at 5 mg/kg, iv measured at 6 hrs by LC-MS/MS analysis; assay type: ADME, organism-based; settings: in vivo, BLD = below limit of detection
Outline: (§1)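 Female SCID mice with RS4;11 tumors received a single 5 mg/kg intravenous dose in 20% PCP/80% PBS. Plasma (heparin) and tissues were taken at 1, 3 and 6 h, one mouse per time point in duplicate. Plasma was precipitated with acetonitrile containing internal standard. Tissues were homogenized 5:1 in 20% acetonitrile. Quantified by LC-MS/MS against spiked plasma standards (2–2000 ng/mL); values in ng/ml or ng/g.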

[3] = target: T2, Protein cereblon/Bromodomain-containing protein 2/Cullin-4A (Homo sapiens) (UniProt P25440+Q96SW2+Q13619); test: Protac activity at cereblon/cullin 4A/BRD2 in human RS4:11 cells assessed as BRD2 degradation at 0.5 nM after 3 hrs in presence of lenalidomide by Western blot analysis; assay type: cell-based
Outline: (§2)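 RS4;11 cells were pre-treated for 2 h with DMSO, lenalidomide (10 μM), MLN4924 (1 μM) or MG-132 (20 μM). The degrader was then added at 0.5 nM for 3 h. Lysates were immunoblotted for BRD2, BRD3 and BRD4, with GAPDH as loading control.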

[4] = system: RS4-11; test: Induction of apoptosis in human RS4:11 cells at 0.1 nM after 48 hrs by Annexin V/propidium iodine-double staining-based flow cytometry relative to control; assay type: functional
Outline: (§3)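 Leukemia cells were treated for 24 h or 48 h at the indicated concentrations. They were then collected, washed in cold PBS and stained with Annexin V and propidium iodide. Apoptotic fraction was measured by flow cytometry.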

[5] = Drug uptake in heart of SCID mouse xenografted with human RS4:11 cells at 5 mg/kg, iv measured at 6 hrs by LC-MS/MS analysis; assay type: ADME, organism-based; settings: in vivo, BLD = below limit of detection; outline: as §1
[6] = target: T3, Protein cereblon/Bromodomain-containing protein 4/Cullin-4A (Homo sapiens) (UniProt O60885+Q96SW2+Q13619); test: Protac activity at cereblon/cullin 4A/BRD4 in human RS4:11 cells assessed as BRD4 degradation at 0.5 nM after 3 hrs in presence of lenalidomide by Western blot analysis; assay type: cell-based; outline: as §2
[7] = system: MV4-11; test: Induction apoptosis in human MV4-11 cells assessed as caspase-3 activation at 0.3 nM after 24 hrs by Western blot analysis; assay type: functional, cell-based
Outline: (§4)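 Cells (1.5–2×10^6/well) were treated for 24 h, washed in cold PBS and lysed in RIPA with protease inhibitors. 20 µg lysate was run on 4–20% or 4–12% gels and transferred to PVDF. Blots were probed for cleaved PARP and cleaved caspase 3, with GAPDH as loading control. Detection by ECL.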

[8] = target: T3, Protein cereblon/Bromodomain-containing protein 4/Cullin-4A (Homo sapiens); test: Protac activity at cereblon/cullin 4A/BRD4 in human RS4:11 cells assessed as BRD4 degradation at 10 pM after 3 hrs by Western blot analysis; assay type: cell-based
[9] = target: T4, Protein cereblon/Bromodomain-containing protein 3/Cullin-4A (Homo sapiens) (UniProt Q15059+Q96SW2+Q13619); test: Protac activity at cereblon/cullin 4A/BRD3 in human RS4:11 cells assessed as BRD3 degradation at 0.5 nM after 3 hrs in presence of lenalidomide by Western blot analysis; assay type: cell-based; outline: as §2
[10] = system: Mus musculus; test: In vivo Protac activity at cereblon/cullin/BRD2 in tumor of human RS4:11 cells xenografted in SCID mouse assessed as reduction in BRD2 protein expression at 1 to 5 mg/kg, iv administered as single dose and measured at 1 to 6 hrs by Western blot analysis; assay type: functional, organism-based
Outline: (§5)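 SCID mice bearing subcutaneous RS4;11 tumors were given a single intravenous dose of 1 or 5 mg/kg. Tumors were harvested at 1, 6 and 24 h, two mice per time point. Tissue was ground in liquid nitrogen and lysed in CST buffer with protease inhibitors. 20 µg lysate per lane was probed for BRD2, BRD3, BRD4, c-Myc and cleaved PARP, with GAPDH as loading control.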

[11] = Toxicity in SCID mouse xenografted with human RS4:11 cells at 1 to 5 mg/kg, iv administered 3 times per week for 3 weeks; assay type: organism-based; settings: in vivo, 504 h
Outline: (§6)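 SCID mice received a subcutaneous dorsal implant of 5×10^6 RS4;11 cells in 50% Matrigel, one tumor per mouse. Mice were randomized at ~100 mm3 into treatment or vehicle groups. Doses were 1, 2.5 or 5 mg/kg three times weekly for 3 weeks, with body weight and signs of toxicity monitored.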

[12] = system: RS4-11; test: Induction of apoptosis in human RS4:11 cells after 24 to 48 hrs by Annexin V/propidium iodine-double staining-based flow cytometry; assay type: functional, cell-based; outline: as §3
[13] = target: T2, Protein cereblon/Bromodomain-containing protein 2/Cullin-4A (Homo sapiens); test: Protac activity at cereblon/cullin 4A/BRD2 in human RS4:11 cells assessed as BRD2 degradation at 0.5 nM after 3 hrs in presence of proteasome inhibitor MG132 by Western blot analysis; assay type: cell-based; outline: as §2
[14] = system: MV4-11; test: Induction of apoptosis in human MV4-11 cells after 24 to 48 hrs by Annexin V/propidium iodine-double staining-based flow cytometry; assay type: functional, cell-based; outline: as §3
[15] = system: Mus musculus; test: In vivo Protac activity at cereblon/cullin/BET in tumor of human RS4:11 cells xenografted in SCID mouse assessed as reduction in cMyc protein expression at 1 to 5 mg/kg, iv administered as single dose and measured at 1 to 24 hrs post dose by Western blot analysis; assay type: functional, organism-based; outline: as §5
[16] = target: T3, Protein cereblon/Bromodomain-containing protein 4/Cullin-4A (Homo sapiens); test: Protac activity at cereblon/cullin 4A/BRD4 in human RS4:11 cells assessed as BRD4 degradation at 0.5 nM after 3 hrs in presence of neddylation inhibitor MLN4924 by Western blot analysis; assay type: cell-based; outline: as §2
[17] = target: T4, Protein cereblon/Bromodomain-containing protein 3/Cullin-4A (Homo sapiens); test: Protac activity at cereblon/cullin 4A/BRD3 in human MV4-11 cells assessed as BRD3 degradation at 10 pM after 3 hrs by Western blot analysis; assay type: cell-based
[18] = target: T1, Protein cereblon/Eukaryotic peptide chain release factor GTP-binding subunit ERF3A/Cullin-4A (Homo sapiens); test: Induction of Cereblon/Cullin 4A-mediated-GSPT1 degradation in human MV4-11 cells at 0.01 to 10 nM after 3 hrs by Western blot analysis; assay type: cell-based
[19] = Toxicity in SCID mouse xenografted with human RS4:11 cells assessed weight loss at 1 to 5 mg/kg, iv administered 3 times per week for 3 weeks; assay type: organism-based; settings: in vivo, 504 h; outline: as §6
[20] = target: T4, Protein cereblon/Bromodomain-containing protein 3/Cullin-4A (Homo sapiens); test: Protac activity at cereblon/cullin 4A/BRD3 in human RS4:11 cells assessed as BRD3 degradation at 0.5 nM after 3 hrs in presence of proteasome inhibitor MG132 by Western blot analysis; assay type: cell-based; outline: as §2
[21] = system: RS4-11; test: Induction apoptosis in human RS4:11 cells assessed as caspase-3 activation at 0.3 nM after 24 hrs by Western blot analysis; assay type: functional, cell-based; outline: as §4
[22] = target: T3, Protein cereblon/Bromodomain-containing protein 4/Cullin-4A (Homo sapiens); test: Protac activity at cereblon/cullin 4A/BRD4 in human MV4-11 cells assessed as BRD4 degradation at 10 pM after 3 hrs by Western blot analysis; assay type: cell-based
[23] = system: MOLM-13; test: Induction of apoptosis in human MOLM13 cells at 1 nM after 24 hrs by Annexin V/propidium iodine-double staining-based flow cytometry relative to control; assay type: functional; outline: as §3
[24] = target: T4, Protein cereblon/Bromodomain-containing protein 3/Cullin-4A (Homo sapiens); test: Protac activity at cereblon/cullin 4A/BRD3 in human RS4:11 cells assessed as BRD3 degradation at 0.5 nM after 3 hrs in presence of neddylation inhibitor MLN4924 by Western blot analysis; assay type: cell-based; outline: as §2

T4 sequence (Q13619 whole entry, looked up): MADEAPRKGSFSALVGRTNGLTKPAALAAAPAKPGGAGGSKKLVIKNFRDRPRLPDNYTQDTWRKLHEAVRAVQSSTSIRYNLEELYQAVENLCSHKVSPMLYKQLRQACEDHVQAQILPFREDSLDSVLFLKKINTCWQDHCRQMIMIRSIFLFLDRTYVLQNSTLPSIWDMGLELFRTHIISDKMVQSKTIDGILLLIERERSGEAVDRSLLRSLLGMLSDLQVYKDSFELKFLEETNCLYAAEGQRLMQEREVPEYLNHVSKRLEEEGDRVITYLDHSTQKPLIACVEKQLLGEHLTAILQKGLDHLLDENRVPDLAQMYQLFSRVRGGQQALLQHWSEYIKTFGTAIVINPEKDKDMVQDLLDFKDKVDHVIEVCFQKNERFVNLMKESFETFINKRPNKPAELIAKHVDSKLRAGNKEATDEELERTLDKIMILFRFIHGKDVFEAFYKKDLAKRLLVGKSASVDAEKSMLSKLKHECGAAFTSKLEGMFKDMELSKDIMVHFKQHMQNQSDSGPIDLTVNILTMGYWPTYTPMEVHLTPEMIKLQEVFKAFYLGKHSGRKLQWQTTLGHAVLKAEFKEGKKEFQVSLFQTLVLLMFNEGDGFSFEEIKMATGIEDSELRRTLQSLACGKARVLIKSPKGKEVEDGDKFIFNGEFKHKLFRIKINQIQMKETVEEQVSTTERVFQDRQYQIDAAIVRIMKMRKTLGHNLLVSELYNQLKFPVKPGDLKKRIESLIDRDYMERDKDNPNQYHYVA
T4 sequence (Q15059 whole entry, looked up): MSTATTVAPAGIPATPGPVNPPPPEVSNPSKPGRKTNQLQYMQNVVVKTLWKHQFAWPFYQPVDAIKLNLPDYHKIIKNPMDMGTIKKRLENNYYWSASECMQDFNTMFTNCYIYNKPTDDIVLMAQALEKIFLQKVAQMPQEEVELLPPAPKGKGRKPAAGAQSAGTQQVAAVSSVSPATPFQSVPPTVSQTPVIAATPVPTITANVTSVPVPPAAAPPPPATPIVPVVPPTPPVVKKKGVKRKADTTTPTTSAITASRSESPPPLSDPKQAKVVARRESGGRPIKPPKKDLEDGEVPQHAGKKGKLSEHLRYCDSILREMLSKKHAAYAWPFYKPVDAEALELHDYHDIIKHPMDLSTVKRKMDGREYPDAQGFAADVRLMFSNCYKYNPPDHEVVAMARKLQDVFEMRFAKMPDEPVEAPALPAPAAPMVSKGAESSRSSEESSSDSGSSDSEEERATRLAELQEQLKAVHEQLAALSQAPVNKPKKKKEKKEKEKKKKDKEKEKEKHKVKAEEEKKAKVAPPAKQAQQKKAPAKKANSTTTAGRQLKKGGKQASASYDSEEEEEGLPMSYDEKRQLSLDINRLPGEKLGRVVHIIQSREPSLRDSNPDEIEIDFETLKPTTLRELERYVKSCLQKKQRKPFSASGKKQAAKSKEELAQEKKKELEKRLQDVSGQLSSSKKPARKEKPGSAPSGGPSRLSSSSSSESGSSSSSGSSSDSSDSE
T4 sequence (Q96SW2 whole entry, looked up): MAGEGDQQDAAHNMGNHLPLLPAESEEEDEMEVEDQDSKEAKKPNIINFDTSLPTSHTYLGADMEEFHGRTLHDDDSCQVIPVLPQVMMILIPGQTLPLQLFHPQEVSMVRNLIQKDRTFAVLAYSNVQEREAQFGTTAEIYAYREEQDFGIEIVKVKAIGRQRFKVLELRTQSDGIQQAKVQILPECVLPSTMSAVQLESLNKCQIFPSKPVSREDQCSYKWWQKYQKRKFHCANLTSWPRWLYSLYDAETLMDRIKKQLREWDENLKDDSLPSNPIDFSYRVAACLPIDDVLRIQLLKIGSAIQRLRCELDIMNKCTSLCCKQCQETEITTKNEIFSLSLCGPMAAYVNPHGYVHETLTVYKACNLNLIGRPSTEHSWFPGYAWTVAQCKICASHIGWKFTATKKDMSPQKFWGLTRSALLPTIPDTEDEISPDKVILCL
T1 sequence (P15170 whole entry, looked up): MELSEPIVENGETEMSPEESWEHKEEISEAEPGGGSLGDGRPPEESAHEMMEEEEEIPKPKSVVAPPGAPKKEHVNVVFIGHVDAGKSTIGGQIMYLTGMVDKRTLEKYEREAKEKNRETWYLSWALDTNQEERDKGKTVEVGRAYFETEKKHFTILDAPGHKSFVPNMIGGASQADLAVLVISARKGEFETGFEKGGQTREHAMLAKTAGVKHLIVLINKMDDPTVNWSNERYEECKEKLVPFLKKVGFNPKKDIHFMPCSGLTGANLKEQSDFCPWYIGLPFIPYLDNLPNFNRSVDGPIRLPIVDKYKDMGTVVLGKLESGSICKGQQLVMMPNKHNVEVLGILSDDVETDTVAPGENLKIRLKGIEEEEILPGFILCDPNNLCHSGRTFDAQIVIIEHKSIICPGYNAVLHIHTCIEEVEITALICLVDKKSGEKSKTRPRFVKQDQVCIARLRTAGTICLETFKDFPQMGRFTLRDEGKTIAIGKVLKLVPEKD
T1 sequence (Q13619 whole entry, looked up): as the sequence (Q13619 whole entry, looked up) above
T1 sequence (Q96SW2 whole entry, looked up): as the sequence (Q96SW2 whole entry, looked up) above
T2 sequence (P25440 whole entry, looked up): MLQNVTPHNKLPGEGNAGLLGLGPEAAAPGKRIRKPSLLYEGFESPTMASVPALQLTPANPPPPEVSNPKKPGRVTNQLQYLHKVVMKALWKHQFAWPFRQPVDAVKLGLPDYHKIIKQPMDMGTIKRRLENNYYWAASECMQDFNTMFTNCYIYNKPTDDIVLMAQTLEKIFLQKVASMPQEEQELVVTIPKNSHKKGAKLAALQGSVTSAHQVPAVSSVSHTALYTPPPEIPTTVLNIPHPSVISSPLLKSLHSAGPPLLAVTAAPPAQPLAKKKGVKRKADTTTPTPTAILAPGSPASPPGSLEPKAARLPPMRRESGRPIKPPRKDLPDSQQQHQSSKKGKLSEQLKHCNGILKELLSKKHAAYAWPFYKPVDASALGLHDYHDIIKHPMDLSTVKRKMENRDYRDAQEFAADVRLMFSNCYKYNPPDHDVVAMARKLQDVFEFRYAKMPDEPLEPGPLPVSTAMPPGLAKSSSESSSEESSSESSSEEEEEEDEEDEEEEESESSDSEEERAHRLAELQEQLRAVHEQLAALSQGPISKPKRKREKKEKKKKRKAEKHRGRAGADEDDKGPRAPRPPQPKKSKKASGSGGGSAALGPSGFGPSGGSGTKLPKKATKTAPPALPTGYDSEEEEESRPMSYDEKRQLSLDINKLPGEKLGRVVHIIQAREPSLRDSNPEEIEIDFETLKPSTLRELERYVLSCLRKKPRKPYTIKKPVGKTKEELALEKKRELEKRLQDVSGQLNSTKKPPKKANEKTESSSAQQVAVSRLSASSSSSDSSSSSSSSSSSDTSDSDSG
T2 sequence (Q13619 whole entry, looked up): as the sequence (Q13619 whole entry, looked up) above
T2 sequence (Q96SW2 whole entry, looked up): as the sequence (Q96SW2 whole entry, looked up) above

Structure (SMILES): Cc1nnc2n1Cc1sc(C#Cc3cnn(CCCC#Cc4cccc5c4CN(C4CCC(=O)NC4=O)C5=O)c3)c(Cc3ccccc3)c1OC2 (centres undefined)
- Activity [1]: inactive
- Drug uptake [2]: Bld
- Activity [3]: inactive
- Activity [4]: >40%
- Drug uptake [5]: Bld
- Activity [6]: inactive
- Activity [7]: Active
- Activity [8]: Active
- Activity [9]: inactive
- Activity [10]: Active
- Activity [11]: Non-Toxic
- Activity [12]: Dose-dependent effect
- Activity [13]: inactive
- Activity [14]: Dose-dependent effect
- Activity [15]: Active
- Activity [16]: inactive
- Activity [17]: Active
- Activity [18]: inactive
- Activity [19]: Non-Toxic
- Activity [20]: inactive
- Activity [21]: inactive
- Activity [22]: Active
- Activity [23]: >60%
- Activity [24]: inactive
